# Screens from PubChem BioAssay.
# Rows were chosen to be rich in hits. Some 1.7% of all compounds tested hit in one or more screens of this group.
# F508del corr: CFTR F508del correction in bronchial cells; CFBE cells, YFP halide quenching; stimulated with forskolin plus potentiator P3; % fluorescence drop versus neutral controls; activity (quench increase), % at 7.58 µM; 0.36% of 350,000 active; AID 720511;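 active means mean added fluorescence quench of at least 8% versus neutral control, with both replicates also reaching 8%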;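 further: cells transiently co-express mutant CFTR-F508del with the halide-sensitive YFP; corrector assay measuring rescue of mutant channel to the surface after 24 h compound exposure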
# CAL PDZ FP-1: blocks peptide binding to the human CAL PDZ domain; 0.92% of 300,000 active; AID 602252; inhibition, % at 24.9 µM; purified CAL PDZ, TMR-peptide fluorescence polarization, 1 h; Q9HD26;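 active means mean inhibition of at least 30% with at least half of replicates also reaching 30%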;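 further: 0% = DMSO neutral control and 100% = excess unlabeled competitor peptide PRC23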
# PGC1a acetyl inh: PGC1a acetylation modulation, inhibitor mode; U2OS PGC1a acetylation, AlphaScreen anti-acetyl-lysine; with virally co-expressed GCN5 acetyltransferase; inhibition, % at 15.6 µM; 0.17% of 350,000 active; AID 651687;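 active means every replicate shows inhibition of at least 40%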;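 further: 0% = neutral control wells and 100% = positive control wells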
# CAL PDZ FP-2: blocks peptide binding to human CAL PDZ domain; Q9HD26; purified CAL PDZ, TMR-peptide fluorescence polarization, 1 h; inhibition, % at 20 µM; 0.02% of 330,000 active; AID 504414;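 active means highest replicate inhibition of at least 40%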;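 further: plate controls were DMSO neutral control wells for no effect and unlabeled competitor peptide control wells for full effect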
#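 Material – purified CerCALP PDZ construct · Detection – FP readout, S and P plane fluorescence · Measure – percent inhibition from loss of millipolarization · Controls – unlabelled peptide for full inhibition, DMSO wells as neutral · Probe or stimulus – TMR-labelled reporter peptide T*-PRC34 bound in PDZ groove · Times – 1 h at RT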
# ARNT TACC3 PPI: ARNT/TACC3 interaction disruption; inhibition, % at 9.99 µM; 0.66% of 390,000 active; Q9Y6A5; AID 623870; AlphaScreen His-ARNT PAS-B/GST-TACC3 binding, luminescence; TACC3 fragment carries E629A point mutation;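 active means mean inhibition of replicates at least 50% and at least half of replicates each reaching 50%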;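 further: 0% = complete ARNT plus TACC3 wells and 100% = ARNT alone without TACC3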
# miR-122 sensor: inhibitors of miR-122 in Huh7 cells. Huh7 miR-122 Renilla luciferase sensor, 48 h; neutral wells = 0, positive control = 100. activation (reporter increase), % at 12.5 µM. 0.3% of 340,000 active;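 active means mean replicate activation score at least 90 and every replicate individually at or above 90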;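 further: higher luciferase means less miR-122 activity so hits act as miR-122 inhibitors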
# * marks the source's active call; other numbers are inactive results; / = not tested or not shown; [ ] = remark or other dose.
SMILES,F508del corr,CAL PDZ FP-1,PGC1a acetyl inh,CAL PDZ FP-2,ARNT TACC3 PPI,miR-122 sensor
C[C@@H]1CCCCO[C@H](CN(C)C(=O)C2CCCCC2)[C@H](C)CN([C@H](C)CO)C(=O)c2cc(NS(=O)(=O)c3ccc(F)cc3)ccc2O1,-2,/,-5,/,-6,-7[16.7 µM]
N#C[C@@H]1[C@@H](c2ccc(C#CC3CCCC3)cc2)[C@H](CO)N1C(=O)Cc1ccccn1,-3,/,1,/,/,/
O=C(C[C@@H]1CC[C@H](NC(=O)CCN2CCCCC2)[C@@H](CO)O1)Nc1ccc(-c2ccccc2)cc1,-2,/,0,/,-17,/
CCC1(C2=CCCCC2)C(=O)NC(=S)N=C1N (stereo unspecified),8.7*,/,9,0,1,-3
O=C(Cc1ccccn1)NCC[C@@H]1CC[C@@H](NC(=O)Nc2ccc(Cl)cc2)[C@H](CO)O1,0,/,0,/,0,/
CC(C)NC(=O)Nc1ccc2c(c1)C(=O)N([C@H](C)CO)C[C@H](C)[C@@H](CN(C)CC1CC1)OCCCC[C@H](C)O2,-1,/,3,/,-3,4[16.7 µM]
COc1ccccc1NC(=O)C(=O)N/N=C(\C)CC(=O)Nc1ccccc1C(F)(F)F,0,44*,/,0,8,/
COc1cc(/C=C(\C#N)C(=O)c2ccc(O)c(O)c2)cc(I)c1O,2,-4,7,0,51*,-1
COc1ccccc1CNc1ccc2nnc(CCNC(=O)c3ccccc3)n2n1,-2,54*,/,-2,-5,/
Cn1c(Cc2ccccc2)n[nH]c1=S,/,0,/,-1,-17,/
COc1ccc(-c2cc(C(F)F)n3ncc(C(=O)N4CCc5ccccc54)c3n2)cc1,14*,4,6,-2,19,33
C[C@H]1CN([C@@H](C)CO)S(=O)(=O)c2ccc(-c3ccc(C#N)cc3)cc2O[C@@H]1CN(C)Cc1cccc(F)c1,3,/,-1,/,9,-1[16.7 µM]
C(=NNc1ccc2ccccc2n1)c1ccccn1,8.2*,/,35,/,/,26
O=C(N/N=C/c1ccccn1)c1ccc(NC(=O)c2cccc([N+](=O)[O-])c2)cc1,/,-2,-15,0,/,7
C=CCC1Cc2c(Br)cccc2C(CC=C)N1 (stereo unspecified),-1,/,-1,-2,2,/
Cc1ccc(N(C)S(=O)(=O)c2ccc(-c3cnc(C4CC4)o3)cc2)cc1,8.3*,-2,-14,-3,6,31
Cn1c(Cc2cccs2)n[nH]c1=S,/,38*,3,0,-1,-2
CNC[C@@H]1Oc2ccc(NS(=O)(=O)c3cccs3)cc2C(=O)N([C@H](C)CO)C[C@@H]1C,3,/,-2,/,1,-6[16.7 µM]
CO[C@@H]1CN(C)C(=O)c2ccc(NC(C)=O)cc2OC[C@@H](C)N(C(=O)Nc2ccccc2F)C[C@H]1C,-2,/,1,/,1,1[16.7 µM]
CCCN(CC(=O)Nc1ccccc1OC)C(=O)c1ccccn1,-6,74*,2,0,3,0
CNC[C@@H]1Oc2ccc(NC(=O)CCCN(C)C)cc2C(=O)N([C@H](C)CO)C[C@H]1C,0,/,-1,/,2,-8[16.7 µM]
COc1ccc2c3c([nH]c2c1)[C@H](CO)N(C(=O)CC1CC1)CC31CCN(Cc2cccnc2)CC1,0,/,2,/,/,/
CC1CC(C)CN(C(=O)COC(=O)c2ccc([N+](=O)[O-])o2)C1 (stereo unspecified),3,/,1,1,-1,0
COc1cccc(-c2ccc3c(c2)[C@H]2[C@H](CCN2S(=O)(=O)c2ccccc2C)[C@@H](CO)N3)c1,7,/,9,/,-3,97*[16.7 µM]
CCN(CC)CCn1c2c(c(SCC(=O)NCc3ccccc3)nc1=O)CCC2,-3,39*,-11,0,-21,-5
NC(=O)c1cc(NC(=O)c2ccc(NS(=O)(=O)c3cccs3)cc2)cc(C(N)=O)c1,0,11,3,-1,35*,4
